# TbMetRS inhib: blocks T. brucei methionyl-tRNA synthetase activity. 0.4% of 360,000 active. AID 624268. purified T. brucei MetRS, ATP depletion, Kinase-Glo luminescence. inhibition, % at 11.9 µM;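 active = inhibition above a per-plate cutoff of the control wells' mean inhibition plus 3 SD, cut at about 5.5% in these data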;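 note: 0% = DMSO wells median and 100% = median of wells with control inhibitor compound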
#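 technique = Kinase-Glo luminescence, ATP depletion format | system = purified MetRS (methionyl-tRNA synthetase) enzyme from Trypanosoma brucei | timing = 15 min preincubation, 2 h reaction, all 25 °C | evaluation = percent inhibition versus plate control medians | dosing = single dose, 11.9 µM final nominal, 0.9% final DMSO | also added = substrates ATP, L-methionine and bulk Escherichia coli tRNA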
# AHR act: activates the human aryl hydrocarbon receptor | P35869 | AHR-responsive luciferase reporter cells, luminescence | activation, % at 5 µM | 2.5% of 320,000 active | AID 2796; in the data active = activation above about 47%;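 note: 0% = vehicle wells and 100% = reference agonist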
# MsrA inhibitor: bovine MsrA inhibition. 0.75% of 360,000 active. inhibition, % at 15.5 µM. purified bovine MsrA, absorbance read-out;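 note: 0% = vehicle wells with enzyme and 100% = reference inhibitor wells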
# m5-HT2A agonist: mouse HTR2A agonism via beta-arrestin recruitment; 0.66% of 360,000 active; CHO-K1 mHTR2A beta-arrestin complementation, luminescence; percent of 30 µM serotonin response; P35363; activation, % at 7.6 µM;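 active = activation above a run cutoff, the mean activation of all tested compounds plus 3 SD, cut at about 14% in these data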;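 note: 0% = plate median of compound wells and 100% = 30 µM serotonin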
# bovine MsrA act: activators of bovine methionine sulfoxide reductase A. purified bovine MsrA, absorbance read-out. activation, % at 10.6 µM. AID 602163. 0.3% of 360,000 active; in the data active = activation above about 7.5%;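 note: 0% = vehicle and 100% = reference activator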
# AI-2 QS modul: Vibrio harveyi AI-2 quorum sensing modulation; Vibrio harveyi JMH597 AI-2 luminescence/OD600 ratio, 9 h; stronger effect = lower value; strain lacks LuxN and CqsS sensors; 0 = neutral-control median; activity change, % at 7.5 µM; 0.4% of 300,000 active; in the data active = activity change below about -75%, passing the limit was not always enough;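 note: luminescence divided by OD600 gain over 9 h not by final OD600 alone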
# MsrA conf: confirmation of bovine MsrA inhibitors; AID 651822; 41% of 2,300 active; shares compounds with MsrA inhibitor; purified bovine MsrA, absorbance read-out; inhibition, % at 15.5 µM;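 note: coupled to thioredoxin reductase with NADPH and selenocystamine and DMSO as substrate; 0% = vehicle only and 100% = full effect of reference inhibitor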
# Numbers without * were called inactive; . = no result shown. Rows were chosen to be rich in hits. Some 4.4% of all compounds tested hit in one or more screens of this group. Cut-off read from the data, not from the text of the source, unless noted: active = inhibition above about 4.5%; inactive = the rest.
SMILES,TbMetRS inhib,AHR act,MsrA inhibitor,m5-HT2A agonist,bovine MsrA act,AI-2 QS modul,MsrA conf
CCOc1ccccc1-n1c(=S)sc2c(=O)n(-c3ccc(F)cc3)c(SCC(=O)O)nc21,-0.4,0.9,5.6*,-6.8,-3.0,-0.9,1.6
Cc1nn(-c2ccccc2)c2sc(C(=O)O)cc12,-0.5,0.7,0.0,3.5,-8.5,40.0,.
Cc1cc(Oc2cccnc2)ccc1NC(=O)Cc1c[nH]c2ccccc12,.,.,1.2,.,.,.,.
CC(=O)c1sc(NC(=O)C2CCCN2S(=O)(=O)c2ccccc2F)nc1C (centres undefined),-0.3,-1.2,1.4,-4.7,-6.5,.,.
Cc1ccc([C@H]2C[C@]34CN(Cc5ccccc5)S(=O)(=O)[C@H]3C[C@H]2O4)cc1,.,.,-0.8,.,.,.,.
Cn1nc(C(=O)Nc2cccc(C(=O)NC3CC3)c2)c2ccccc2c1=O,-0.1,8.2,0.8,-0.5,-2.0,.,.
CNc1ncn(-c2c(C)cccc2C)c(=O)n1,.,.,0.2,.,.,.,.
COc1ccc(C2=NS(=O)(=O)N(C)C(C(=O)N3CCC(C(N)=O)CC3)=C2)cc1,0.4,5.1,6.1*,5.6,-4.4,24.5,3.3
COc1cccc(N2CCN(CC(=O)NC(=O)NC3CCCCC3)CC2)c1,-0.5,.,1.0,-5.8,-4.6,.,.
N#C/C(=C/c1cccs1)c1ccccn1,0.0,23.2,5.1*,3.1,-5.1,11.6,5.4*
Nc1nc2ccccc2n1/N=C/c1ccc2c(c1)OCO2,0.0,14.6,19.4*,5.9,-7.8,17.1,13.7*
Cc1cc(C(=O)N/N=C/C=C/c2cccc([N+](=O)[O-])c2)n[nH]1,-0.6,-7.1,5.9*,-4.2,-3.0,29.5,3.7
CCOC(=O)c1c(C)[nH]sc1=S,-0.3,.,4.9*,2.4,5.0,14.7,2.9
COc1ccc(/C=C/C(=O)c2c(O)ccc3c(C)cc(=O)oc23)cc1,-0.5,12.8,5.4*,-5.2,-4.7,18.4,5.1*
Cc1ccc(CNC(=O)c2ccc3c(=O)n(CC4CCCO4)c(=S)[nH]c3c2)cc1 (centres undefined),-0.6,-0.7,-0.9,4.9,-5.7,13.8,.
COc1cccc2cc(-c3cc(=O)oc4ccc(O)cc34)oc12,-0.1,3.8,16.9*,-1.5,-0.3,24.7,13.3*
O=C(O)c1cccc(Cn2c(Cl)c(/C=N/NC(=O)c3ccco3)sc2=O)c1,-0.3,2.7,7.0*,3.3,-5.5,20.8,7.4*
COc1ccc(-c2cc(=O)oc3c(C)c(OC(C)C(C)=O)ccc23)cc1 (centres undefined),-0.4,4.0,22.2*,3.6,-1.9,8.1,16.3*
O=C(CSc1nc(O)c(-c2ccccc2)c(=O)[nH]1)N1CCOCC1,-0.4,-0.9,-0.8,4.9,1.1,21.8,.
COc1ccc(/C=N/n2c(C3CCCCC3)n[nH]c2=S)c(OC)c1,-0.1,12.4,8.8*,-5.3,0.5,17.1,8.6*
COc1cc(NC(=O)c2cccnc2)c(OC)cc1NC(=O)c1ccc(Br)cc1,0.6,43.3,.,-0.3,-2.1,16.0,.
NC(=O)COc1ccc2oc(=O)cc(-c3cc4ccccc4o3)c2c1,0.1,13.6,22.8*,-5.7,-3.8,19.3,20.5*
Cc1cccc(C(=O)NCC(=O)NCC2COc3ccccc3O2)c1 (centres undefined),-0.4,2.4,-0.3,-5.6,-4.5,15.4,.
CCCn1c(O)c(C=Nc2ccccc2)sc1=S,-0.3,7.5,0.0,-2.6,-4.9,8.6,.
COc1ccc(-c2nc(=S)c3c(n2CCN2CCOCC2)CC(C)(C)OC3)cc1,-0.8,9.3,4.9*,0.1,-11.6,27.6,4.4
CC(C)c1ccc(N(CC(=O)NCCCN2CCOCC2)S(=O)(=O)c2ccccc2)cc1,-0.5,.,2.3,-0.7,0.2,.,.
CCCc1cc(=O)oc2cc(C)cc(OCC(=O)NCc3ccncc3)c12,0.0,39.3,-0.3,2.9,-3.6,23.6,.
CC(=O)c1sc(NC(=O)c2ccc(Br)o2)nc1C,0.2,16.9,5.6*,4.1,-5.1,5.6,2.6

# Screening results: PubChem, several laboratories
